From ChEMBL document CHEMBL1135913, “Structure-based design, synthesis, and biological evaluation of irreversible human rhinovirus 3C protease inhibitors. 6. Structure-activity studies of orally bioavailable, 2-pyridone-containing peptidomimetics” (J Med Chem, 2002) come the findings set out here.

Series [1] deals with T1, Human rhinovirus A protease (Human rhinovirus sp.) (UniProt Q4U254).
T1 sequence (whole entry): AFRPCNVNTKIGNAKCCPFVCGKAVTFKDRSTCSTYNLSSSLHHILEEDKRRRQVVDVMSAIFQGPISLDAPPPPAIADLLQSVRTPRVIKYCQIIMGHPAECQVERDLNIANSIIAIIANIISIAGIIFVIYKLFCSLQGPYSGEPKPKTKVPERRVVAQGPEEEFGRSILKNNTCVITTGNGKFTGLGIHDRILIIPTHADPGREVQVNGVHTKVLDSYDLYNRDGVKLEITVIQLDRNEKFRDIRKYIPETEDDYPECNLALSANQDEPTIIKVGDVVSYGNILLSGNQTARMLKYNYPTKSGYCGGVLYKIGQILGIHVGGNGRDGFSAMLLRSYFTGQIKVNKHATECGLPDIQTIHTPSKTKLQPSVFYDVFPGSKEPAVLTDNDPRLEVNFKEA
Briefly: Inhibitory activity against Human Rhinovirus Protease 3C (serotype 14). To be noted: Rhinovirus B.

Series [2] deals with T2, Human rhinovirus A protease (Human rhinovirus sp., UniProt Q4U254).
T2 sequence (Q4U254 whole entry): T1 sequence (whole entry)
The series can be described thus: Inhibition of HRV Protease 3CP (serotype 14). Further details: species or system Rhinovirus B.

The target of series [3] is T1, Human rhinovirus A protease (Human rhinovirus sp.). Briefly: (§1) cytotoxicity against HRV Protease 3CP (serotype 14).
Series [4] shares this target. The series can be described thus: cytotoxicity against HRV Protease 3CP (serotype 1A),. The series is classed as functional.
Series [5] has the same target. The series can be described thus: cytotoxicity against HRV Protease 3CP (serotype 14),. The format is functional.
The target is the same in series [6]. The series can be described thus: cytotoxicity against HRV Protease 3CP (serotype 10),. The format is functional.
The target is the same in series [7]. Briefly: cytotoxicity against Human Rhinovirus Protease 3C (serotype 14).
Series [8] has the same target. Briefly: cytotoxicity against HRV Protease 3CP (serotype 10). The format is functional.
Series [9] has the same target. Described as §1. The series is classed as functional.
A short description of series [10]: Loss of compound (%metabolized) after 30 min exposure to human liver microsomes. The series is classed as ADME, Microsome. To be noted: read-out: Metabolism. The essentials:
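Pooled human liver microsomes (1 mg/mL, 6–8 livers) with 2 mM NADPH in 100 mM potassium phosphate pH 7.4 were preincubated 1 min at 37 °C. Compound was added at 25 μM and incubated 30 min, then quenched with acetonitrile. Loss was measured against time-zero controls by reversed-phase HPLC with UV at 215 nm.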

Series [11] addresses T1, Human rhinovirus A protease (Human rhinovirus sp.). Briefly: cytotoxicity against HRV Protease 3CP (serotype 1A). The series is classed as functional.

Compound `CCOC(=O)/C=C/[C@H](CCC(N)=O)NC(=O)[C@H](Cc1ccccc1)n1cccc(NC(=O)C2CCCO2)c1=O` (stereo partly drawn) gave a K obs / 1 in series [1] of 3750 M⁻¹ s⁻¹. Also, in [2], the EC50 amounted to 1.78 µM. The compound also came in with a CC50 in series [3] above 10 µM.
`CCOC(=O)/C=C/[C@H](CCC(N)=O)NC(=O)[C@H](Cc1ccc(F)c(F)c1)n1cccc(NC(=O)OCc2ccccc2)c1=O`: in series [1], the K obs / 1 came out at 193000 M⁻¹ s⁻¹. Moreover, the concentration giving a half-maximal response (EC50) in [2] is 0.003 µM. Moreover, the 50% cytotoxic concentration (CC50) in series [4], in [5] and in [6] was above 10 µM throughout.
In series [1], `CCOC(=O)/C=C/[C@H](CCC(N)=O)NC(=O)[C@H](Cc1ccccc1)n1cccc(NC(=O)c2cc(C)on2)c1=O` registered a K obs / 1 of 329000 M⁻¹ s⁻¹. In addition, the EC50 in series [2] is 0.016 µM. For the same compound, the CC50 in series [3] was above 10 µM.
Compound `CCOC(=O)/C=C/[C@H](CCC(N)=O)NC(=O)[C@H](Cc1ccccc1)NC(=O)[C@H](CC(C)C)NC(=O)OCc1ccccc1` came in with a CC50 in series [7] above 320 µM.
With `CCOC(=O)/C=C/[C@H](CCC(N)=O)NC(=O)[C@H](Cc1ccc(F)cc1)n1cccc(NC(=O)OCc2ccccc2)c1=O`, the K obs / 1 in [1] amounted to 81400 M⁻¹ s⁻¹. A half-maximal response in [2] (EC50) required 0.014 µM. For the same compound, the CC50 in [4] was above 10 µM; in series [5] it was above 320 µM; in series [6], above 10 µM.
On to `CCOC(=O)/C=C/[C@H](C[C@H]1CCNC1=O)NC(=O)[C@H](Cc1ccccc1)n1cccc(NC(=O)OCc2ccccc2)c1=O`, for which, in series [1], the K obs / 1 was 6340 M⁻¹ s⁻¹. The compound further had a half-maximal effective concentration (EC50) in series [2] of 0.469 µM. The compound further had a CC50 in series [3] above 10 µM.
In turn, `CCOC(=O)/C=C/[C@H](CCC(N)=O)NC(=O)Cn1cccc(NC(=O)OCc2ccccc2)c1=O` displayed an EC50 in series [2] above 10 µM. Besides, in series [3], the CC50 was above 10 µM.
For `CCOC(=O)/C=C/[C@H](C[C@@H]1CCNC1=O)NC(=O)[C@H](Cc1ccc(F)cc1)n1cccc(NC(=O)c2cc(C)on2)c1=O`, the 50% cytotoxic concentration (CC50) in [8], in [9] and in series [11] was above 10 µM each time. For the same compound, the K obs / 1 in series [1] amounted to 1.25e+06 M⁻¹ s⁻¹. This compound also came in with an EC50 in series [2] of 0.002 µM. For the same compound, the metabolised at 0.5 h in series [10] worked out at 95%.
As for `CCOC(=O)/C=C/[C@H](CCC(N)=O)NC(=O)[C@H](Cc1ccccc1)n1cccc(NC(=O)C2SCCS2)c1=O`, the half-maximal cytotoxic concentration (CC50) in series [8], in series [9] and in series [11] was above 10 µM throughout. This compound also yielded a K obs / 1 in series [1] of 114000 M⁻¹ s⁻¹. Also, the EC50 in series [2] came out at 0.104 µM.
In turn, `CCOC(=O)/C=C/[C@H](CCC(N)=O)NC(=O)[C@H](Cc1ccccc1)n1cccc(NC(C)=O)c1=O` had a K obs / 1 in series [1] of 7660 M⁻¹ s⁻¹. Also, in series [2], the half-maximal effective concentration (EC50) was found to be 0.888 µM. For the same compound, the CC50 in series [3] is above 10 µM.
Take `CCOC(=O)/C=C/[C@H](C[C@@H]1CCNC1=O)NC(=O)[C@H](Cc1ccccc1)n1cccc(NC(=O)OCc2ccccc2)c1=O`: in series [1], the K obs / 1 came out at 380000 M⁻¹ s⁻¹. The CC50 in series [9] was above 1 µM.
